# In PMC3018684 (Free radical research, 2010):
# Experiments:
# MPO in CF sputum = format: biochemical, human; settings: extrapolated from IC50 in about 2000-fold diluted sputum (Fig 4)
# [1] = cited from earlier work
# [2] = CF patients, 300/450 mg three times daily for 14 days; cited from earlier work
# [3] = Ex vivo scavenging of N-chloramines in CF sputum sol-phase; parameters: species or system human; settings: 2 μM antioxidant, 25 μl CF sputum sol-phase, 30 min
# purified human MPO = purified human MPO (Homo sapiens, UniProt P05164); assay: Inhibition kinetics of MPO-dependent TMB oxidation by thiol antioxidants; format: biochemical; settings: for mode of inhibition of MPO-catalyzed oxidation of TMB: double reciprocal plots 1/V vs 1/[TMB]
# Chain of purified human MPO (P05164 279-745 limits assumed): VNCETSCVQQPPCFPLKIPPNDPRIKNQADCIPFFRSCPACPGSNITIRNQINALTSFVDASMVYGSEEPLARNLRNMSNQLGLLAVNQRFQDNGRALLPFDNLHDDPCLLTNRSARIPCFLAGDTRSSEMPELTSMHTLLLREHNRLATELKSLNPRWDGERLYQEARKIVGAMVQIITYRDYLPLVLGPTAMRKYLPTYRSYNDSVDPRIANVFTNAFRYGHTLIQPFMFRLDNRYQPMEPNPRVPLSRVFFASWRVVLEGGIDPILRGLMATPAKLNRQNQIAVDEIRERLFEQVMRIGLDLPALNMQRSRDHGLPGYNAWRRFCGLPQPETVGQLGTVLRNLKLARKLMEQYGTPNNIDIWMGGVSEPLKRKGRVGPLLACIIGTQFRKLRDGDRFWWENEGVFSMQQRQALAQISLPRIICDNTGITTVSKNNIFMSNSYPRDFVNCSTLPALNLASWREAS
# Chain of purified human MPO (P05164 165-273 limits assumed): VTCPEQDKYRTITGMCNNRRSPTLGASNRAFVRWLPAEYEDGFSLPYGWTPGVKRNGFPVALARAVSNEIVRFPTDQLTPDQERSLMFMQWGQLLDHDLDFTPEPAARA
# In short: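 Purified human MPO (1.5 nM) incubated with test thiol at 0.1–1 μM. Activity measured as initial rate of TMB oxidation, with TMB varied from 20 to 180 μM. Data plotted as double reciprocal 1/V vs 1/[TMB] (Lineweaver-Burk) for each inhibitor level. Slopes of these lines replotted against inhibitor concentration to derive Ki.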
# MPO compound I and II = settings: cited from earlier work; for rate constant k of reaction with compound I and II of MPO: both compound I and II
# NF-κB = settings: GSH 1 mM with CF sputum sol-phase 10 μl/ml, HBE1 cells
# [4] = pH 7.4; cited from earlier work
# ground state ferric MPO = settings: cited from earlier work
# [5] = oral 0.6–1.0 g three times daily for 4 weeks; cited from earlier work
# [6] = inhalation in CF patients, secondary to acidic nature; no reference given; cited from earlier work
# [7] = no reference given; cited from earlier work
compound,measurement,setting,value
"N[C@@H](CCC(=O)N[C@@H](CS)C(=O)NCC(=O)O)C(=O)O [GSH, glutathione]",respiratory tract lining fluid concentration required to inhibit MPO in the CF airway,MPO in CF sputum,1 to 50 mM
same,rate constant k of reaction with taurine chloramine,[1],115 ± 14 M⁻¹ s⁻¹
same,lung function after aerosolized GSH,[2],improved lung function
same,lowering of N-chloramine levels,[3],62 ± 11%
same,Ki,purified human MPO,80 nM
same,mode of inhibition of MPO-catalyzed oxidation of TMB,purified human MPO,competitive
same,rate constant k of reaction with compound I and II of MPO,MPO compound I and II,10^1–10^2 M^−1s^−1
same,p65 nuclear translocation induced by CF sputum (sol-phase),NF-κB,inhibit p65 nuclear translocation
same,second-order rate constant for reaction with H2O2,[4],0.87 M⁻¹ s⁻¹
OO [H2O2],rate constant k of reaction with ground state ferric MPO,ground state ferric MPO,2.6e+07 M⁻¹ s⁻¹
"CC(=O)N[C@@H](CS)C(=O)O [NAC, N-acetylcysteine]",respiratory tract lining fluid concentration required to inhibit MPO in the CF airway,MPO in CF sputum,1 to 50 mM
same,rate constant k of reaction with taurine chloramine,[1],46 ± 7 M⁻¹ s⁻¹
same,reactivity with taurine chloramine relative to GSH (times less reactive),[1],approx. 2.5
same,"lung function, as assessed by FEV1",[5],no improvement in lung function
same,neutrophil GSH content,[5],increased neutrophil GSH content
same,neutrophil influx in CF airways,[5],decreased neutrophil influx in CF airways
same,sputum IL-8 levels,[5],decreased sputum IL-8 levels
same,sputum elastase activity,[5],decreased sputum elastase activity
same,side effects on inhalation,[6],can induce bronchospasm
same,lowering of N-chloramine levels,[3],80 ± 11%
same,mode of inhibition of MPO-catalyzed oxidation of TMB,purified human MPO,non-competitive
same,rate constant k of reaction with compound I and II of MPO,MPO compound I and II,10^1–10^2 M^−1s^−1
same,pKa,[7],2.2
same,second-order rate constant for reaction with H2O2,[4],0.16 M⁻¹ s⁻¹
"Cc1cc(-c2cc(C)c(N)c(C)c2)cc(C)c1N [TMB, 3, 3′, 5, 5′-tetramethylbenzidine]",rate constant of reaction with MPO compound I,MPO compound I and II,3.6e+06 M⁻¹ s⁻¹
same,rate constant of reaction with MPO compound II,MPO compound I and II,940000 M⁻¹ s⁻¹
